What was measured:
[1] = biological target: T1, Prostaglandin D2 receptor (Mus musculus, UniProt P70263); test: Antagonist activity at mouse DP receptor expressed in CHO cells assessed as inhibition of PGD2-induced cAMP accumulation after 10 mins by enzyme immunoassay in the presence of 0.1% BSA; type: functional, cell-based
T1 sequence (P70263 whole entry): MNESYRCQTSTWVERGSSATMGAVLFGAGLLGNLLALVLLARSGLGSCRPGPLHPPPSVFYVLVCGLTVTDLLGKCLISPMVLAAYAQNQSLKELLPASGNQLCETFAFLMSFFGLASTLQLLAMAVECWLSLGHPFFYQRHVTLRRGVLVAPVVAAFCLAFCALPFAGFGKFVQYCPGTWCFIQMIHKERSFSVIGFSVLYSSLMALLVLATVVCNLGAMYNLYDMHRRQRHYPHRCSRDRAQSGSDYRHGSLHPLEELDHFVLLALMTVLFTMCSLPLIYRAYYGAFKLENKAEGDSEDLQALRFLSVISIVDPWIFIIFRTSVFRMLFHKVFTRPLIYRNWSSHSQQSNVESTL
Outline: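 CHO cells stably expressing mDP were seeded at 1 × 10⁵ cells/well and grown 2 days. They were preincubated about 10 min at 37 °C in MEM with Diclofenac, then given assay medium (MEM, 0.1% BSA, 1 mM IBMX, Diclofenac). Test compound at various concentrations plus 10 nM PGD₂ was added for 10 min at 37 °C. The reaction was stopped with ice-cold 10% TCA and TCA was extracted. cAMP was measured by EIA. IC50 came from cAMP relative to the PGD₂-only maximum.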

[2] = biological target: T1, Prostaglandin D2 receptor; test: Displacement of [3H]-PGD2 from mouse DP receptor expressed in CHO cells after 20 mins by liquid scintillation counting; type: cell-based
Outline: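 Membranes from CHO cells stably expressing mDP were incubated with 2.5 nM [³H]PGD₂ and compounds at various concentrations. Buffer was 25 mM HEPES–NaOH pH 7.4 with 1 mM EDTA, 5 mM MgCl₂ and 10 mM MnCl₂, for 20 min at room temperature. Samples were filtered on GF/B and washed with Tris–HCl pH 7.4, NaCl, 0.01% BSA. Filters were dried 60 min at 60 °C and read by scintillation counting. Nonspecific binding was set with excess unlabeled PGD₂.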

[3] = biological target: Prostacyclin receptor (Homo sapiens, UniProt P43119); test: Displacement of [3H]-Iloprost from human IP receptor expressed in CHO cells after 30 mins by liquid scintillation counting; type: cell-based
Outline: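 Membranes from CHO cells expressing hIP were incubated with 5.0 nM [³H]Iloprost and compounds at various concentrations. Buffer was 50 mM Tris–HCl pH 7.5 with 1 mM EDTA and 10 mM MgCl₂, for 30 min at room temperature. Samples were filtered on GF/B, washed with 10 mM Tris–HCl/100 mM NaCl pH 7.5, dried 60 min at 60 °C and scintillation counted.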

[4] = biological target: Prostaglandin E2 receptor EP4 subtype (Mus musculus, UniProt P32240); test: Displacement of [3H]-PGE2 from mouse EP4 receptor expressed in CHO cells after 60 mins by liquid scintillation counting; type: cell-based
Outline: (§1)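 Membranes from CHO cells stably expressing mEP1, mEP2, mEP3a, mEP4 or mFP were used. The radioligand was 2.5 nM [³H]PGE₂ for EP receptors and 2.5 nM [³H]PGF2α for FP. Buffer was 10 mM KH₂PO₄–KOH pH 6.0 with 1 mM EDTA, 10 mM MgCl₂ and 100 mM NaCl. Incubation was at room temperature, 20 min for mEP1 and 60 min for the others. Samples were filtered on GF/B, washed with phosphate/NaCl pH 6.0, dried 60 min at 60 °C and scintillation counted.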

[5] = biological target: Prostaglandin E2 receptor EP2 subtype (Mus musculus, UniProt Q62053); test: Displacement of [3H]-PGE2 from mouse EP2 receptor expressed in CHO cells after 60 mins by liquid scintillation counting; type: cell-based; outline: as §1
[6] = biological target: T2, Thromboxane A2 receptor (Homo sapiens, UniProt P21731); test: Displacement of [3H]-SQ29548 from human TP receptor expressed in CHO cells after 30 mins by liquid scintillation counting; type: cell-based
T2 sequence (P21731 whole entry): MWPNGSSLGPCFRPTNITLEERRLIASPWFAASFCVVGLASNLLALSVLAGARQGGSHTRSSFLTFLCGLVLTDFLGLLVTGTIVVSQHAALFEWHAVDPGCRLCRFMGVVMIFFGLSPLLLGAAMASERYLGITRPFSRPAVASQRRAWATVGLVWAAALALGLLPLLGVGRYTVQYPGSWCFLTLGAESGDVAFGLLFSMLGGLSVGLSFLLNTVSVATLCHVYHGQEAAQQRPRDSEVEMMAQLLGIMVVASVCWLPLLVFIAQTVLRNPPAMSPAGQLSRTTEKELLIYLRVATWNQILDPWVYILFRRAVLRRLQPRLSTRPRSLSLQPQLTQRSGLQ
Outline: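 Membranes from CHO cells expressing hTP were incubated with 5.0 nM [³H]-SQ29548 and compounds at various concentrations. Buffer was 10 mM Tris–HCl pH 7.5 with 100 mM NaCl, for 30 min at room temperature. Samples were filtered on GF/B, washed with the same buffer, dried 60 min at 60 °C and scintillation counted. Nonspecific binding was set with excess unlabeled SQ29548.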

[7] = biological target: Prostaglandin F2-alpha receptor (Mus musculus, UniProt P43117); test: Displacement of [3H]-PGF2-alpha from mouse FP receptor expressed in CHO cells after 60 mins by liquid scintillation counting; type: cell-based; outline: as §1
[8] = biological target: T3, Prostaglandin E2 receptor EP3 subtype (Mus musculus, UniProt P30557); test: Displacement of [3H]-PGE2 from mouse EP3 receptor expressed in CHO cells after 60 mins by liquid scintillation counting; type: cell-based; outline: as §1
T3 sequence (P30557 whole entry): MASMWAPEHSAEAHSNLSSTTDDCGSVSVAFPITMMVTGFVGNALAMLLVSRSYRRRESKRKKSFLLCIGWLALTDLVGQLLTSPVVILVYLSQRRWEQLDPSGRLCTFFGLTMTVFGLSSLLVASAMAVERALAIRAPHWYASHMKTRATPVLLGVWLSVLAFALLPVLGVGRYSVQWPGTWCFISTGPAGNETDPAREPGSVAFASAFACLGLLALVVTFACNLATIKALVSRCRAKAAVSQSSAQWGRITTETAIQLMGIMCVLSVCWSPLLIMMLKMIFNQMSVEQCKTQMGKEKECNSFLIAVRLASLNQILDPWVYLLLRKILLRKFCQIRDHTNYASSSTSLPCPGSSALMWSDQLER

[9] = biological target: T4, Prostaglandin E2 receptor EP1 subtype (Mus musculus, UniProt P35375); test: Displacement of [3H]-PGE2 from mouse EP1 receptor expressed in CHO cells after 20 mins by liquid scintillation counting; type: cell-based; outline: as §1
T4 sequence (P35375 whole entry): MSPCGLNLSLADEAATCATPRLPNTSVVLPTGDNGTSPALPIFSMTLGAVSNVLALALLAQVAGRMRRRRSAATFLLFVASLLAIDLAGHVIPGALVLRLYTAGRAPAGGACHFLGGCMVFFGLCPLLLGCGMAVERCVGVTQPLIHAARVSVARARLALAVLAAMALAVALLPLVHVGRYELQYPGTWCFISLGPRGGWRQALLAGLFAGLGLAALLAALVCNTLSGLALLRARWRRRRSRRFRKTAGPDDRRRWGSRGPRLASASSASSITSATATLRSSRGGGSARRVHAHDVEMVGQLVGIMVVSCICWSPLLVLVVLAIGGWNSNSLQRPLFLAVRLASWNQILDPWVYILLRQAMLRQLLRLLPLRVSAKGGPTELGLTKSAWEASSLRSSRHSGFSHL

Sequence of Prostaglandin F2-alpha receptor (P43117 whole entry): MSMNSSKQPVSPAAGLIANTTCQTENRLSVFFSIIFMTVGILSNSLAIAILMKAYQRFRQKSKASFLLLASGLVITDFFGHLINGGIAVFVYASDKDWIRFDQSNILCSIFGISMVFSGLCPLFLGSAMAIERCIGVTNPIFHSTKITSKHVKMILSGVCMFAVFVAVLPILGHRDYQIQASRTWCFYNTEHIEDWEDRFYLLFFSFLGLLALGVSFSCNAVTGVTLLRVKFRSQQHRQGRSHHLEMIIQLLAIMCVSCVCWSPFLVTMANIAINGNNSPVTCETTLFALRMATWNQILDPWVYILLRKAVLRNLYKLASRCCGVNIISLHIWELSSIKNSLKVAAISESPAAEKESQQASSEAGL
Sequence of Prostaglandin E2 receptor EP2 subtype (Q62053 whole entry): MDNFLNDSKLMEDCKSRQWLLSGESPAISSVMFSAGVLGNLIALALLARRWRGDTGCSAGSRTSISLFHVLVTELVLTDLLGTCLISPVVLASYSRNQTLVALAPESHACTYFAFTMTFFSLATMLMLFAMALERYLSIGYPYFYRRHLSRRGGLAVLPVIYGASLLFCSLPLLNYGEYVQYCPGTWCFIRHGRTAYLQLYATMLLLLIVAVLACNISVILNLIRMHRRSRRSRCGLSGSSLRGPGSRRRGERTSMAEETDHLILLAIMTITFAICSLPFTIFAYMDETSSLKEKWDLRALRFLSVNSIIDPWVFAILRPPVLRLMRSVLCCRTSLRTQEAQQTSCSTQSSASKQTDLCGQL
Sequence of Prostaglandin E2 receptor EP4 subtype (P32240 whole entry): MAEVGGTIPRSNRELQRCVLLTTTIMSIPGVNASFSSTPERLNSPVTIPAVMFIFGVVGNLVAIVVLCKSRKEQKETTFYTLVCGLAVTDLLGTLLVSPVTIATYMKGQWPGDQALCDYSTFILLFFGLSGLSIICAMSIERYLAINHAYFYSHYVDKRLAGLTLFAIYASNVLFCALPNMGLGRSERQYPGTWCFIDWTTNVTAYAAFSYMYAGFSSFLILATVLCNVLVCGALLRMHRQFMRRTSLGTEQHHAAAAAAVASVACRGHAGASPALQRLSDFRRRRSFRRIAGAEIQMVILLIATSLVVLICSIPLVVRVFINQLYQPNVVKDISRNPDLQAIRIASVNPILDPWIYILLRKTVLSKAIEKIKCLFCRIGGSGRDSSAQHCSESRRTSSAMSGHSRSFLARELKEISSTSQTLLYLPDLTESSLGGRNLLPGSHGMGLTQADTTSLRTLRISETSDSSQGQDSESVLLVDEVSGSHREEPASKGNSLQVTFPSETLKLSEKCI
Sequence of Prostacyclin receptor (P43119 whole entry): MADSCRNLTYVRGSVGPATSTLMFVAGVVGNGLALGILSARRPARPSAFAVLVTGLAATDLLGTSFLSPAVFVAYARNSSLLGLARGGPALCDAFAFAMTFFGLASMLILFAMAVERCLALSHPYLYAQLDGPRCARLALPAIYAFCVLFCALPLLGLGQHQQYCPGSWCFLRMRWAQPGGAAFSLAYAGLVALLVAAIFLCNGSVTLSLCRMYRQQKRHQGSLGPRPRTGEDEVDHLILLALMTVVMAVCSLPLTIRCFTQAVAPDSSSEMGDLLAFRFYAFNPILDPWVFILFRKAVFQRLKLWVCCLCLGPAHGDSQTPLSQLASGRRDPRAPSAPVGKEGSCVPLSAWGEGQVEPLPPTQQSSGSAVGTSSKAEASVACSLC

SMILES	IC50 [1] [µM]	Ki [2] [µM]	Ki [3] [µM]	Ki [4] [µM]	Ki [5] [µM]	Ki [6] [µM]	Ki [7] [µM]	Ki [8] [µM]	Ki [9] [µM]
Cc1c(CC(=O)O)c2ccccc2n1C(=O)c1ccc(OC[C@@H]2CN(C)c3ccccc3O2)cc1		0.0077	0.2	> 10	0.21	> 10	2.1	1.7	> 10
Cc1cc(C(=O)n2c(C)c(CC(=O)O)c3cc(F)ccc32)c(C)cc1OC[C@@H]1CN(C)c2ccccc2O1	0.0028	0.014	0.093						
Cc1cc(OC[C@@H]2COc3ccccc32)ccc1C(=O)n1c(C)c(CC(=O)O)c2ccccc21	0.072	0.043	2.1						
Cc1cc(OCC2Cc3ccccc3N2C)ccc1C(=O)n1c(C)c(CC(=O)O)c2ccccc21 (stereo not given)	0.0062		> 10						
Cc1cc(C(=O)n2c(C)c(CC(=O)O)c3cc(F)ccc32)ccc1OC[C@@H]1CN(C)c2ccccc2O1	0.042	0.059	0.16						
Cc1cc(OC[C@@H]2CN(C)c3ccccc3O2)ccc1C(=O)n1c(C)c(CC(=O)O)c2cc(F)ccc21	0.0032	0.0027	0.13						
CCN1c2ccccc2CC1COc1ccc(C(=O)n2c(C)c(CC(=O)O)c3ccccc32)c(C)c1 (stereo not given)	0.0031	0.022	5.1						
Cc1c(OC[C@@H]2CN(C)c3ccccc3O2)ccc(C(=O)n2c(C)c(CC(=O)O)c3ccccc32)c1C		0.38	0.098						
Cc1c(CC(=O)O)c2ccccc2n1C(=O)c1ccc(OC[C@@H]2CN(C)c3ccccc3O2)c(F)c1		0.24	0.21						
Cc1cc(OC[C@@H]2COc3ccccc3O2)ccc1C(=O)n1c(C)c(CC(=O)O)c2ccccc21	0.0038	0.022	0.57						
Cc1c(CC(=O)O)c2cc(F)ccc2n1C(=O)c1ccc(OC[C@@H]2CN(C)c3ccccc3O2)cc1	0.0018	0.0057	0.32	> 10	0.25	> 10	1.7	1.9	> 10
COc1ccc2c(c1)c(CC(=O)O)c(C)n2C(=O)c1ccc(OC[C@@H]2CN(C)c3ccccc3O2)cc1		0.0099	1	3	0.31			2.5	> 10
Cc1cc(OC[C@@H]2Cc3ccccc3O2)ccc1C(=O)n1c(C)c(CC(=O)O)c2ccccc21	0.007	0.0071	0.28						

The remaining lines, values ahead:

IC50 [1] [µM]	Ki [2] [µM]	Ki [3] [µM]	Ki [4] [µM]	Ki [5] [µM]	Ki [6] [µM]	Ki [7] [µM]	Ki [8] [µM]	Ki [9] [µM]	SMILES
0.0007	0.0038	0.32							Cc1c(CC(=O)O)c2cc(F)ccc2n1C(=O)c1ccc(OC[C@@H]2CN(C)c3ccccc3O2)cc1F
0.0025	0.0038	0.11							Cc1c(CC(=O)O)c2ccccc2n1C(=O)c1ccc(OC[C@@H]2CN(C)c3ccccc3O2)cc1F
	0.38	0.091							Cc1c(CC(=O)O)c2ccccc2n1C(=O)c1ccc(OC[C@@H]2CN(C)c3ccccc3O2)c(Cl)c1
0.0031	0.029	0.049	> 10	0.33		2.2	> 10	> 10	Cc1c(CC(=O)O)c2cc(Cl)ccc2n1C(=O)c1ccc(OC[C@@H]2CN(C)c3ccccc3O2)cc1
0.043		3							Cc1cc(OCC2Oc3ccccc3O2)ccc1C(=O)n1c(C)c(CC(=O)O)c2ccccc21
0.068		1.5							COc1cc(C(=O)n2c(C)c(CC(=O)O)c3cc(F)ccc32)ccc1OC[C@@H]1CN(C)c2ccccc2O1
0.0043	0.028	1.1	3.6	0.34	> 10	1.7	2.8	5.2	Cc1ccc2c(c1)c(CC(=O)O)c(C)n2C(=O)c1ccc(OC[C@@H]2CN(C)c3ccccc3O2)cc1
	> 10		> 10	> 10			> 10	> 10	COc1ccc2c(c1)c(CC(=O)O)c(C)n2C(=O)c1ccc(Cl)cc1 [INDOMETHACIN]
0.0018	0.0054	0.52							Cc1cc(OC[C@@H]2COc3ccc(F)cc32)ccc1C(=O)n1c(C)c(CC(=O)O)c2ccccc21
	0.14	0.072							Cc1cc(C(=O)n2c(C)c(CC(=O)O)c3ccccc32)ccc1OC[C@@H]1CN(C)c2ccccc2O1
0.032		0.23							Cc1c(OC[C@@H]2CN(C)c3ccccc3O2)ccc(C(=O)n2c(C)c(CC(=O)O)c3cc(F)ccc32)c1C
	0.34	0.43							COc1cc(C(=O)n2c(C)c(CC(=O)O)c3ccccc32)ccc1OC[C@@H]1CN(C)c2ccccc2O1
	0.36	0.094							Cc1cc(C(=O)n2c(C)c(CC(=O)O)c3ccccc32)c(C)cc1OC[C@@H]1CN(C)c2ccccc2O1
